NadD inh = inhibitors of Staphylococcus aureus NadD; purified NadD enzyme, colorimetric absorbance read-out; inhibition, % at 20 µM; actives 0.78% (n = 360,000); in the data active means inhibition above about 26%
PP1 counter = counter-screen for PP5 inhibitors: inhibitors of human PP1-alpha. P62136. purified PP1alpha, OMFP fluorescence. inhibition, % at 6.7 µM. actives 0.9% (n = 320,000);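 active means inhibition above the mean inhibition of all tested compounds plus 3 SD, computed separately for each screening campaign, cut at about 15% in these data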
Target sequence (P62136 whole entry, looked up): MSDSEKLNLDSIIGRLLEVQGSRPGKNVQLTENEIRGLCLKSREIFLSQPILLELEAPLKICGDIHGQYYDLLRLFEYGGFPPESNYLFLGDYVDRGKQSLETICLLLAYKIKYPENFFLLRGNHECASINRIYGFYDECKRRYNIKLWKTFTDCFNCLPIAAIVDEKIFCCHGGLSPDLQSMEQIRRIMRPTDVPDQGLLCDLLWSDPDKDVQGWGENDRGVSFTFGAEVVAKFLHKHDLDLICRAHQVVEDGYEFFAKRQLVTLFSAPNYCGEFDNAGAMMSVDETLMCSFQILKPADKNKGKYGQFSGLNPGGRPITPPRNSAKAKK
Myeloid diff 2 = compounds promoting myeloid differentiation | calls only at 10 µM | ER-HoxA9 myeloid progenitors, lysozyme-GFP differentiation, flow cytometry | actives 1% (n = 360,000);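 active means normalized GFP-positive differentiation at or above the plate's own cutoff, the solvent-only control mean plus 3 SD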;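 further: cells exposed to compound for four days before flow analysis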
CTSL1 counter = blocks F. hepatica cathepsin L1 in PFM18AAP counter-screen. recombinant F. hepatica cathepsin L1, Z-Leu-Arg-MCA fluorescence. inhibition, % at 5.96 µM. actives 0.49% (n = 300,000);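 active means inhibition above the mean of all tested compounds plus 3 SD, set per screening campaign, cut at about 17% in these data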;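 further: 0% = plate median of test compound wells and 100% = 1 µM Z-Phe-Ala-diazomethylketone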
PP5 inh = blocks human protein phosphatase 5 activity. AID 1987. purified PP5c, OMFP substrate fluorescence. inhibition, % at 6.7 µM. P53041. actives 0.18% (n = 320,000);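 active means inhibition above the campaign's mean inhibition across all tested compounds plus 3 SD, cut at about 9.5% in these data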;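 further: 0% = DMSO only and 100% = 100 µM cantharidin control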
core dimer inh = blocks dimerization of HCV core protein. AID 1899. TR-FRET GST/Flag-core106 dimerization, 1536-well. inhibition, % at 5 µM. actives 0.33% (n = 300,000);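 active means inhibition above the mean of all tested compounds plus 3 SD, set per screening campaign, cut at about 45% in these data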
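Material: GST/Flag-tagged HCV core106 proteins. Incubation: 4 h, 22.5 °C incubation. Read-out basis: inhibition (%) from 671 over 617 nm ratio. Measured by: TR-FRET, excitation 340 nm, emission 617 and 671 nm.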
* marks the source's active call; other numbers are inactive results; i = inactive; ? = inconclusive; nt = no result given; + = active, no number. Compounds with a hit are over-represented: about 3.1% of the library has one in this group of screens.

SMILES | NadD inh | PP1 counter | Myeloid diff 2 | CTSL1 counter | PP5 inh | core dimer inh
COc1cccc2sc(NNC(=O)C3=COCCO3)nc12 | 3 | -6 | + | 1 | -1 | 0
CN1CCN(C2=C(Cl)C(=O)N(c3ccc(Cl)c(Cl)c3)C2=O)CC1 | -5 | 2 | i | 40* | 0 | -1
CCOc1ccc(C(C)=O)cc1CN1C(=O)c2ccccc2S1(=O)=O | -5 | -2 | i | -1 | 0 | 1
CN1CCC(CC(C(=O)N2CCCC2)(c2ccccc2)c2ccccc2)C1 (centres undefined) | -1 | nt | i | nt | nt | nt
CN=c1sc2ccccc2n1CC(O)COCc1ccco1 (centres undefined) | -1 | -1 | + | -3 | 1 | -1
COc1ccc(Cl)cc1NC(=O)CN(C)C(=O)c1cc(C)oc1C | 0 | 2 | i | nt | -2 | nt
CCN(CC(=O)Nc1ccc(OC)cc1)C(=O)c1ccc(N2C(=O)CCC2=O)cc1 | -2 | -3 | i | nt | 0 | nt
Cc1cc(/C=C(/C#N)c2nc3ccccc3[nH]2)c(C)n1-c1cccc([N+](=O)[O-])c1 | 41* | 4 | i | -1 | 6 | 43
Cc1csc(NC(=O)c2ccc(S(=O)(=O)N3CCN(C)CC3)cc2)n1 | 1 | 3 | i | -1 | 0 | -10
O=C(Nc1cccc(Cl)c1)C1CCN(C(=O)c2cccs2)CC1 | 1 | -1 | i | 1 | 1 | -2
Cc1ccccc1NC(=S)NCc1ccc2c(c1)cc(C)n2C | 2 | 3 | ? | -2 | 4 | 7
Cc1cc(N2C(=O)C=CC2=O)c([N+](=O)[O-])cc1C | 4 | 2 | i | -2 | 3 | 48*
Nc1ccc(Oc2ccc3nc(-c4ccccc4)c(-c4ccc([N+](=O)[O-])cc4)nc3c2)cc1 | 32* | 0 | i | 2 | 2 | 27
CCC(CC)C(=O)Nc1cccc(C(=O)Nc2ccc(S(N)(=O)=O)cc2)c1 | -4 | -1 | i | 4 | 4 | -1
O=S(=O)(Nc1nc2ccccc2s1)c1ccc(Br)s1 | 4 | 2 | + | 7 | 1 | 8
O=C(Nc1ccc2c(c1)OCCO2)C1c2ccccc2OCC(=O)N1C1CC1 (centres undefined) | 1 | nt | i | nt | nt | nt
Cc1ccc(C2C(C(=O)c3cc4ccccc4o3)=C(O)C(=O)N2c2cc(C)on2)cc1 (centres undefined) | 12 | 22* | i | 1 | -1 | 0
NNc1nc2ccccc2c(=O)n1Cc1ccccc1 | 3 | -2 | i | -2 | 2 | -8
Cc1cccc(C(=O)NCC(=O)OCC(=O)N(C)CC(=O)Nc2ccc(F)cc2)c1 | 4 | -3 | i | 40* | 1 | -3
CCOc1ccc(C(=O)Nc2nnc(S(=O)(=O)N(C)Cc3ccco3)s2)cc1 | 18 | 17* | ? | 2 | 0 | 2
COc1cc(C2C(C#N)=C(N)N(Nc3ccccc3)C3=C2C(=O)CC(C)(C)C3)ccc1OCc1ccccc1 (centres undefined) | 20 | 15 | i | 2 | 3 | 39
CCOP(=O)(OCC)C(C#N)=C1SCN(c2ccccc2)CS1 | 14 | 9 | i | 5 | -1 | 90*
NC(=S)N/N=C/c1ccc(/C=N/NC(N)=S)cc1 | 3 | 3 | i | 32* | 1 | -11
CCCNC(=O)Cn1c(=O)/c(=C\c2ccc(-c3ccc([N+](=O)[O-])cc3)o2)s/c1=C\C(=O)C(C)(C)C | 30* | -3 | + | 7 | -1 | 13
O=C(N/N=C/c1ccc(-c2ccc(Br)cc2)o1)c1ccc2c(c1)OCO2 | 19 | 16* | i | 9 | 5 | -1
O=C(NCc1ccc2c(c1)OCO2)c1cc2ncc(Br)cn2n1 | 18 | -1 | i | -1 | 3 | 67*
Cc1cc(C(F)(F)F)c(C#N)c(SCC(=O)Nc2nc3cc(Br)ccc3s2)n1 | 14 | -9 | + | -4 | 2 | 7
Cc1nn(C)cc1S(=O)(=O)N1CCN(c2cccc(Cl)c2)CC1 | -2 | -3 | i | 0 | 2 | -2
COC(=O)c1c[nH]c2c1-c1cc(C(=O)OCc3ccccc3)n(S(=O)(=O)c3ccc(C)cc3)c1C(=O)C2=O | 23 | nt | nt | nt | nt | nt

High-throughput results: PubChem BioAssay, several laboratories
